Measured values taken from ChEMBL document CHEMBL1629506, “Design, synthesis and structure-activity relationship study of novel pyrazole-based heterocycles as potential antitumor agents” (Eur J Med Chem, 2010).

tested on: Rattus norvegicus; experiment: Antiestrogenic activity in Sprague-Dawley rat assessed as reduction in estradiol induced uterine weight upto 0.06 ug, po after 8 days; format: functional; set-up: scale not given: the % may be the effect or the level left; conditions: not given
How it was run: (§1)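 Immature ovariectomized female Sprague-Dawley rats (~55 g), groups of 12. Estradiol 0.03–0.05 given s.c. daily for 7 days, with test compound or letrozole reference at various doses up to 0.06 per animal, given orally in 0.5% carboxymethylcellulose. Controls received estradiol alone. Uterine weights were taken on day 8 and group means expressed as % reduction versus estradiol-only controls. Potency was taken relative to letrozole.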

In order of falling Activity:
1. N#Cc1c(C(=O)c2cn(-c3ccc(Cl)cc3)nc2C(=O)Nc2ccccc2)nn(-c2ccccc2)c1-c1ccccc1  34.87%
2. Cc1ccc(-n2cc(C(=O)c3nn(-c4ccccc4)c(-c4ccccc4)c3C#N)c(C(=O)Nc3ccccc3)n2)cc1  34.65%
3. N#Cc1c(-c2nnc(O)c3nn(-c4ccc(Cl)cc4)cc23)nn(-c2ccccc2)c1-c1ccccc1  23.76%

tested on: Rattus norvegicus; experiment: Antiestrogenic activity in Sprague-Dawley rat assessed as reduction in estradiol induced uterine weight 0.06 ug, po after 8 days relative to letrozole; format: functional; conditions: not given; how it was run: as §1

In order of falling potency ratio vs letrozole:
1. N#Cc1c(C(=O)c2cn(-c3ccc(Cl)cc3)nc2C(=O)Nc2ccccc2)nn(-c2ccccc2)c1-c1ccccc1  1.61
2. Cc1ccc(-n2cc(C(=O)c3nn(-c4ccccc4)c(-c4ccccc4)c3C#N)c(C(=O)Nc3ccccc3)n2)cc1  1.6
3. N#Cc1c(-c2nnc(O)c3nn(-c4ccc(Cl)cc4)cc23)nn(-c2ccccc2)c1-c1ccccc1  1.09

tested on: not listed separately; experiment: Acute toxicity in mouse after 24 hrs; format: organism-based; conditions: in vivo
How it was run: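 Adult mice of both sexes, acclimatized 1 week (12 h light/dark, 21–23 °C), fasted 12 h before dosing. 30 mice in 6 groups of 5 each got a single oral gavage dose, at different dose levels, of a fine-powder aqueous suspension. LD50 was determined, with values as group means of five mice.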

In order of falling LD50 at 24 h:
1. N#Cc1c(-c2nnc(O)c3nn(-c4ccc(Cl)cc4)cc23)nn(-c2ccccc2)c1-c1ccccc1  322 mg/kg
2. Cc1ccc(-n2cc(C(=O)c3nn(-c4ccccc4)c(-c4ccccc4)c3C#N)c(C(=O)Nc3ccccc3)n2)cc1  122 mg/kg
3. N#Cc1c(C(=O)c2cn(-c3ccc(Cl)cc3)nc2C(=O)Nc2ccccc2)nn(-c2ccccc2)c1-c1ccccc1  101 mg/kg

tested on: MDA-MB-231; experiment: Growth inhibition of human MDA-MB-231cells after 48 hrs by sulforhodamine B assay; format: functional; conditions: MDA-MB-231, 48 h
How it was run: (§2)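 Cells were plated at 5000–40,000 cells/well, depending on doubling time, and preincubated 24 h at 37 °C in 5% CO2. Time-zero plates were TCA-fixed at drug addition. Compounds were dissolved in DMSO and tested at five concentrations (10-fold or ½-log dilutions) for 48 h. Cells were fixed with cold TCA, stained with 0.4% sulforhodamine B and read at 515 nm. GI50 was taken as the concentration giving 50% growth.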

`N#Cc1c(-c2nnc(O)c3nn(-c4ccc(Cl)cc4)cc23)nn(-c2ccccc2)c1-c1ccccc1` and `N#Cc1c(C(=O)c2cn(-c3ccc(Cl)cc3)nc2C(=O)Nc2ccccc2)nn(-c2ccccc2)c1-c1ccccc1` cannot be ordered by GI50: greater than 100 µM for the first, greater than 100 µM for the second.

Work on `Cc1ccc(-n2cc(C(=O)c3nn(-c4ccccc4)c(-c4ccccc4)c3C#N)c(C(=O)Nc3ccccc3)n2)cc1` yielded a GI50 of 6.27 µM.

tested on: MCF7; experiment: Growth inhibition of human MCF7 cells after 48 hrs by sulforhodamine B assay; format: functional; conditions: MCF7, 48 h; how it was run: as §2

`N#Cc1c(-c2nnc(O)c3nn(-c4ccc(Cl)cc4)cc23)nn(-c2ccccc2)c1-c1ccccc1` and `N#Cc1c(C(=O)c2cn(-c3ccc(Cl)cc3)nc2C(=O)Nc2ccccc2)nn(-c2ccccc2)c1-c1ccccc1` cannot be ordered by GI50: greater than 100 µM for the first, greater than 100 µM for the second.

`Cc1ccc(-n2cc(C(=O)c3nn(-c4ccccc4)c(-c4ccccc4)c3C#N)c(C(=O)Nc3ccccc3)n2)cc1` showed a GI50 of 34.4 µM.

tested on: T47D; experiment: Growth inhibition of human T47D cells after 48 hrs by sulforhodamine B assay; format: functional; conditions: not given; how it was run: as §2

Going from `N#Cc1c(-c2nnc(O)c3nn(-c4ccc(Cl)cc4)cc23)nn(-c2ccccc2)c1-c1ccccc1` to `N#Cc1c(C(=O)c2cn(-c3ccc(Cl)cc3)nc2C(=O)Nc2ccccc2)nn(-c2ccccc2)c1-c1ccccc1`, the GI50 falls from greater than 100 µM to 33 µM.

`Cc1ccc(-n2cc(C(=O)c3nn(-c4ccccc4)c(-c4ccccc4)c3C#N)c(C(=O)Nc3ccccc3)n2)cc1` gave a GI50 of 30.8 µM.

tested on: NCI/ADR-RES; experiment: Growth inhibition of human NCI/ADR-RES cells after 48 hrs by sulforhodamine B assay; format: functional; conditions: not given; how it was run: as §2

`N#Cc1c(-c2nnc(O)c3nn(-c4ccc(Cl)cc4)cc23)nn(-c2ccccc2)c1-c1ccccc1` and `N#Cc1c(C(=O)c2cn(-c3ccc(Cl)cc3)nc2C(=O)Nc2ccccc2)nn(-c2ccccc2)c1-c1ccccc1` cannot be ordered by GI50: greater than 100 µM for the first, greater than 100 µM for the second.

Work on `Cc1ccc(-n2cc(C(=O)c3nn(-c4ccccc4)c(-c4ccccc4)c3C#N)c(C(=O)Nc3ccccc3)n2)cc1` yielded a GI50 of 2.48 µM.

tested on: not listed separately; experiment: Growth inhibition of human Hs 578T cells after 48 hrs by sulforhodamine B assay; format: functional; conditions: not given; how it was run: as §2

Compared with `N#Cc1c(-c2nnc(O)c3nn(-c4ccc(Cl)cc4)cc23)nn(-c2ccccc2)c1-c1ccccc1`, `N#Cc1c(C(=O)c2cn(-c3ccc(Cl)cc3)nc2C(=O)Nc2ccccc2)nn(-c2ccccc2)c1-c1ccccc1` is lower in GI50: greater than 100 µM for the first, 8.84 µM for the second.

Work on `Cc1ccc(-n2cc(C(=O)c3nn(-c4ccccc4)c(-c4ccccc4)c3C#N)c(C(=O)Nc3ccccc3)n2)cc1` yielded a GI50 of 63.2 µM.

tested on: MDA-MB-435; experiment: Growth inhibition of human MDA-MB-435 cells after 48 hrs by sulforhodamine B assay; format: functional; conditions: MDA-MB-435, 48 h; how it was run: as §2

Going from `N#Cc1c(-c2nnc(O)c3nn(-c4ccc(Cl)cc4)cc23)nn(-c2ccccc2)c1-c1ccccc1` to `N#Cc1c(C(=O)c2cn(-c3ccc(Cl)cc3)nc2C(=O)Nc2ccccc2)nn(-c2ccccc2)c1-c1ccccc1`, the GI50 falls from greater than 100 µM to 2.03 µM.

Work on `Cc1ccc(-n2cc(C(=O)c3nn(-c4ccccc4)c(-c4ccccc4)c3C#N)c(C(=O)Nc3ccccc3)n2)cc1` yielded a GI50 of 2.23 µM.

tested on: MDA-N; experiment: Growth inhibition of human MDA-N cells after 48 hrs by sulforhodamine B assay; format: functional; conditions: not given; how it was run: as §2

`N#Cc1c(-c2nnc(O)c3nn(-c4ccc(Cl)cc4)cc23)nn(-c2ccccc2)c1-c1ccccc1` and `N#Cc1c(C(=O)c2cn(-c3ccc(Cl)cc3)nc2C(=O)Nc2ccccc2)nn(-c2ccccc2)c1-c1ccccc1` cannot be ordered by GI50: greater than 100 µM for the first, greater than 100 µM for the second.

Compound `Cc1ccc(-n2cc(C(=O)c3nn(-c4ccccc4)c(-c4ccccc4)c3C#N)c(C(=O)Nc3ccccc3)n2)cc1` has a GI50 of 5.49 µM.

tested on: BT-549; experiment: Growth inhibition of human BT549 cells after 48 hrs by sulforhodamine B assay; format: functional; conditions: BT-549, 48 h; how it was run: as §2

First: N#Cc1c(-c2nnc(O)c3nn(-c4ccc(Cl)cc4)cc23)nn(-c2ccccc2)c1-c1ccccc1
Second: N#Cc1c(C(=O)c2cn(-c3ccc(Cl)cc3)nc2C(=O)Nc2ccccc2)nn(-c2ccccc2)c1-c1ccccc1
The GI50 of the first is higher: greater than 100 µM for the first, 11.8 µM for the second.

In the case of `Cc1ccc(-n2cc(C(=O)c3nn(-c4ccccc4)c(-c4ccccc4)c3C#N)c(C(=O)Nc3ccccc3)n2)cc1`, the GI50 is reported as greater than 100 µM.

tested on: IGROV-1; experiment: Growth inhibition of human IGROV1 cells after 48 hrs by sulforhodamine B assay; format: functional; conditions: IGROV-1, 48 h; how it was run: as §2

In order of rising GI50:
1. Cc1ccc(-n2cc(C(=O)c3nn(-c4ccccc4)c(-c4ccccc4)c3C#N)c(C(=O)Nc3ccccc3)n2)cc1  16.6 µM
2. N#Cc1c(-c2nnc(O)c3nn(-c4ccc(Cl)cc4)cc23)nn(-c2ccccc2)c1-c1ccccc1  91.3 µM
3. N#Cc1c(C(=O)c2cn(-c3ccc(Cl)cc3)nc2C(=O)Nc2ccccc2)nn(-c2ccccc2)c1-c1ccccc1  99.5 µM

tested on: OVCAR-3; experiment: Growth inhibition of human OVCAR3 cells after 48 hrs by sulforhodamine B assay; format: functional; conditions: OVCAR-3, 48 h; how it was run: as §2

In order of falling GI50:
1. N#Cc1c(-c2nnc(O)c3nn(-c4ccc(Cl)cc4)cc23)nn(-c2ccccc2)c1-c1ccccc1  33.4 µM
2. N#Cc1c(C(=O)c2cn(-c3ccc(Cl)cc3)nc2C(=O)Nc2ccccc2)nn(-c2ccccc2)c1-c1ccccc1  23.8 µM
3. Cc1ccc(-n2cc(C(=O)c3nn(-c4ccccc4)c(-c4ccccc4)c3C#N)c(C(=O)Nc3ccccc3)n2)cc1  7.66 µM

tested on: OVCAR-5; experiment: Growth inhibition of human OVCAR5 cells after 48 hrs by sulforhodamine B assay; format: functional; conditions: OVCAR-5, 48 h; how it was run: as §2

First: N#Cc1c(-c2nnc(O)c3nn(-c4ccc(Cl)cc4)cc23)nn(-c2ccccc2)c1-c1ccccc1
Second: N#Cc1c(C(=O)c2cn(-c3ccc(Cl)cc3)nc2C(=O)Nc2ccccc2)nn(-c2ccccc2)c1-c1ccccc1
The GI50 of the first is lower: 32.8 µM for the first, greater than 100 µM for the second.

In the case of `Cc1ccc(-n2cc(C(=O)c3nn(-c4ccccc4)c(-c4ccccc4)c3C#N)c(C(=O)Nc3ccccc3)n2)cc1`, the GI50 is reported as 9.72 µM.

tested on: OVCAR-8; experiment: Growth inhibition of human OVCAR8 cells after 48 hrs by sulforhodamine B assay; format: functional; conditions: OVCAR-8, 48 h; how it was run: as §2

Going from `N#Cc1c(-c2nnc(O)c3nn(-c4ccc(Cl)cc4)cc23)nn(-c2ccccc2)c1-c1ccccc1` to `N#Cc1c(C(=O)c2cn(-c3ccc(Cl)cc3)nc2C(=O)Nc2ccccc2)nn(-c2ccccc2)c1-c1ccccc1`, the GI50 rises from 3.23 µM to greater than 100 µM.

In the case of `Cc1ccc(-n2cc(C(=O)c3nn(-c4ccccc4)c(-c4ccccc4)c3C#N)c(C(=O)Nc3ccccc3)n2)cc1`, the GI50 is reported as 9.52 µM.

tested on: OVCAR-4; experiment: Growth inhibition of human OVCAR4 cells after 48 hrs by sulforhodamine B assay; format: functional; conditions: OVCAR-4, 48 h; how it was run: as §2

In order of rising GI50:
1. N#Cc1c(-c2nnc(O)c3nn(-c4ccc(Cl)cc4)cc23)nn(-c2ccccc2)c1-c1ccccc1  4.38 µM
2. Cc1ccc(-n2cc(C(=O)c3nn(-c4ccccc4)c(-c4ccccc4)c3C#N)c(C(=O)Nc3ccccc3)n2)cc1  7.56 µM
3. N#Cc1c(C(=O)c2cn(-c3ccc(Cl)cc3)nc2C(=O)Nc2ccccc2)nn(-c2ccccc2)c1-c1ccccc1  28.4 µM

tested on: SK-OV-3; experiment: Growth inhibition of human SKOV3 cells after 48 hrs by sulforhodamine B assay; format: functional; conditions: SK-OV-3, 48 h; how it was run: as §2

In order of falling GI50:
1. N#Cc1c(-c2nnc(O)c3nn(-c4ccc(Cl)cc4)cc23)nn(-c2ccccc2)c1-c1ccccc1  30.8 µM
2. N#Cc1c(C(=O)c2cn(-c3ccc(Cl)cc3)nc2C(=O)Nc2ccccc2)nn(-c2ccccc2)c1-c1ccccc1  9.42 µM
3. Cc1ccc(-n2cc(C(=O)c3nn(-c4ccccc4)c(-c4ccccc4)c3C#N)c(C(=O)Nc3ccccc3)n2)cc1  9.42 µM
